≈ marks a conversion by molar mass, not a printed value.
Legend:
Assay type in all cases: functional
[1] = test system: Bursaphelenchus xylophilus; assay: Nematicidal activity against second juvenile stage (J2) of Bursaphelenchus xylophilus assessed as mortality at >0.33 ug/ml after 2 days by microtiter plate assay method (Beneficial crop Pine)
Outline: (§1)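 Pine wood nematodes reared on B. cinerea mycelia on PDA for 7 days at 28 °C. J2s collected in 0.01% Triton X-100 water and tested in microtiter plates. Compounds in DMSO or MeOH, solvent ≤1%; solvent-only controls. Concentrations 0.004–1 μg/mL. Mortality Abbott-corrected; LC50 by probit. Two runs, three replicates each.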

[2] = test system: Bursaphelenchus xylophilus; assay: Nematicidal activity against second juvenile stage (J2) of Bursaphelenchus xylophilus assessed as mortality after 2 days by microtiter plate assay method (Beneficial crop Pine); details: 48 h; outline: as §1
[3] = test system: Meloidogyne incognita; assay: Nematicidal activity against second juvenile stage (J2) of Meloidogyne incognita (root-knot nematode) assessed as mortality incubated in the dark at 28 degC after 2 days by light microscopy (benficial crop Tomato); details: 48 h
Outline: (§2)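 M. incognita eggs taken from infected tomato roots with hypochlorite and J2s hatched in Baermann funnels at 28 °C. J2s from the first 3 days kept in 0.01% Tween 20 water and used within 24 h. About 100 J2s per well; stock added 1:100 in DMSO or MeOH (≤1%). Plates kept shaking in the dark at 28 °C, scored by microscope at 1, 2 and 3 days. Mortality Abbott-corrected. Two runs, three replicates each.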

[4] = test system: Meloidogyne incognita; assay: Nematicidal activity against second juvenile stage (J2) of Meloidogyne incognita (root-knot nematode) assessed as mortality incubated in the dark at 28 degC after 1 day by light microscopy (benficial crop Tomato); details: 24 h; outline: as §2
[5] = test system: Meloidogyne incognita; assay: Nematicidal activity against second juvenile stage (J2) of Meloidogyne incognita (root-knot nematode) assessed as mortality incubated in the dark at 28 degC after 3 days by light microscopy (benficial crop Tomato); details: 72 h; outline: as §2

Compound	mortality [1]	LC50 [2]	LC50 [3]	LC50 [4]	LC50 [5]
CCCCCCCCCC[C@H](O)[C@H]1CC[C@H]([C@H]2CC[C@H]([C@H](O)CCCCCCCCCCC3=C[C@H](C)OC3=O)O2)O1 (relative stereo) [REL-SQUAMOCIN-J]	100%	0.025 µg/mL	–	–	–
CCCCCCCCCC[C@@H](O)[C@H]1CC[C@H]([C@H]2CC[C@H]([C@H](O)CCCCCCCCCCCCC3=C[C@H](C)OC3=O)O2)O1 [ISODESAACETYLUVARICIN]	100%	0.024 µg/mL	–	–	–
CCCCCCCCCCCC[C@@H](O)[C@H]1CC[C@H]([C@H](O)CCCCCCCCCCCCC2=C[C@H](C)OC2=O)O1 (relative stereo) [REL-SOLAMIN]	–	> 1 µg/mL	–	–	–
CCCCCCCCCC[C@H](O)[C@H]1CC[C@H]([C@H]2CC[C@H]([C@H](O)CCCCCCCCCCCCC3=C[C@H](C)OC3=O)O2)O1 [BULLANIN]	100%	0.018 µg/mL	–	–	–
CCCCCCCCCC[C@@H](O)[C@H]1CC[C@H]([C@H](O)CCCCCCCCCCCCCCC2=C[C@H](C)OC2=O)O1 (relative stereo) [REL-ANNOTEMOYIN-1]	–	0.947 µg/mL	–	–	–
O=C/C=C/c1ccccc1 [CINNAMALDEHYDE]	–	–	13.9 µg/mL (≈ 105 µM)	15.1 µg/mL (≈ 115 µM)	12.2 µg/mL (≈ 92.6 µM)
CCCCCCCCCC[C@@H](O)[C@H]1CC[C@H]([C@H]2CC[C@H]([C@H](O)CCCCCCCCCCC3=C[C@H](C)OC3=O)O2)O1 (relative stereo) [REL-SQUAMOCIN-K]	100%	0.039 µg/mL	–	–	–

From ChEMBL document CHEMBL3044956, “Nematicidal and antifungal activities of annonaceous acetogenins from Annona squamosa against various plant pathogens” (J Agric Food Chem, 2011)
